Drawing on ChEMBL document CHEMBL4392862, “Antioxidant, anti-tyrosinase and anti-melanogenic effects of (E)-2,3-diphenylacrylic acid derivatives” (Bioorg Med Chem, 2019), this text covers Activity and inhibition for 17 compounds.

The subject of the first series is B16-F10. In words: Cytotoxicity against mouse B16F10 cells assessed as reduction in cell viability at 5 to 10 uM incubated for 24 hrs by WST8 assay. The format is cell-based. As to conditions: b16-f10, 24 h. The method, boiled down: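 B16F10 cells seeded at 5x10^4 per well in DMEM with 10% FBS and penicillin/streptomycin, 37 °C, 5% CO2, and grown 24 h. Exposed to 0, 5, 10 or 25 µM for 24 h. WST-8 reagent added for 1 h, OD read at 450 nm. Viability expressed as % of untreated cells. Three repeats.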
Turning to `O=C(O)/C(=C/c1ccc(O)cc1O)c1ccccc1`, the Activity entry is given as “Non-Toxic”.

The next series concerns the target T1, Tyrosinase (Mus musculus) (UniProt P11344).
T1 sequence (whole entry): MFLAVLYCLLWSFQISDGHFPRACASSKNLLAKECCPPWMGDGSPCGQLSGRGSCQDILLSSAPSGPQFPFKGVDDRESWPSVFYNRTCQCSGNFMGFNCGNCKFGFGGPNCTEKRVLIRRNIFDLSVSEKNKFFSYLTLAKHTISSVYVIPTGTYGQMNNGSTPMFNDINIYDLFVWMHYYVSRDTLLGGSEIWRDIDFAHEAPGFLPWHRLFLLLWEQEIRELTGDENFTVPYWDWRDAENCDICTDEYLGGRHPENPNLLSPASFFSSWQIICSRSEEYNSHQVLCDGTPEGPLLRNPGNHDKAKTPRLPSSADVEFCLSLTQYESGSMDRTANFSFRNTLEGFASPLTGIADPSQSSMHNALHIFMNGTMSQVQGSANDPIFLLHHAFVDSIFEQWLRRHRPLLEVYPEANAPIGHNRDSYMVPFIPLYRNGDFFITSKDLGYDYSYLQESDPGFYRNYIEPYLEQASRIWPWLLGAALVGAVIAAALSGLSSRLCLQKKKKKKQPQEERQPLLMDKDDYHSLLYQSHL
As to conditions: 400 uM.
As to `OC[C@H]1O[C@@H](Oc2ccc(O)cc2)[C@H](O)[C@@H](O)[C@@H]1O`, the inhibition turned out to be 42.6%.

Tested on in a further series: not listed separately
In words: Antioxidant activity assessed as DPPH radical scavenging activity at 1 mM after 30 mins under dark condition relative to untreated control. The class given is functional.
Conditions: not given
The essentials:
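Test compounds dissolved in DMSO, mixed 1:9 (v/v) with 0.2 mM DPPH in methanol to a tested level of 1 mM. Incubated 30 min in the dark. Absorbance read at 517 nm. Scavenging % = (Ac−As)×100/Ac against untreated control. L-ascorbic acid used as positive control. Triplicate.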
Take `O=C(O)/C(=C\c1cc(Br)c(O)c(Br)c1)c1ccccc1`: the inhibition worked out at 11.6%. With `COc1ccc(/C=C(/C(=O)O)c2ccccc2)cc1`, the inhibition turned out to be 5.68%. As to `O=C(O)/C(=C/c1ccccc1O)c1ccccc1`, the inhibition is 4.43%. In the case of `COc1ccc(/C=C(/C(=O)O)c2ccccc2)cc1O`, the inhibition was 24%. The same measure, in the same setting: the figure for `O=C(O)/C(=C/c1ccc(O)cc1)c1ccccc1` is 6.04%; for `O=C(O)/C(=C/c1ccc(O)c(O)c1)c1ccccc1` it is 83.7%. `Cc1cc(/C=C(/C(=O)O)c2ccccc2)ccc1O`: the inhibition stood at 78.1%. For the compound `COc1ccc(/C=C(/C(=O)O)c2ccccc2)cc1OC`, the inhibition worked out at 10.2%. As to `O=C(O)/C(=C/c1ccc(O)c(Br)c1)c1ccccc1`, the inhibition stood at 19.4%. The same measure, in the same setting: next, `O=C(O)/C(=C/c1cc(Br)c(O)c(Br)c1)c1ccccc1`: 23.9%.

Consider `COc1cc(/C=C(/C(=O)O)c2ccccc2)ccc1O`, for which the inhibition came out at 81.6%.

As for `O=C1O[C@H]([C@@H](O)CO)C(O)=C1O`, the inhibition stood at 84.6%.

In the case of `COc1cc(/C=C(/C(=O)O)c2ccccc2)cc(OC)c1O`, the inhibition turned out to be 85%.

As to `CCOc1cc(/C=C(/C(=O)O)c2ccccc2)ccc1O`, the inhibition came out at 43.6%.

Consider `O=C(O)/C(=C/c1cccc(O)c1)c1ccccc1`, for which the inhibition came out at 12.4%. On the same count and under the same terms, the figure for `O=C(O)/C(=C/c1ccc(O)cc1O)c1ccccc1` is 52.1%.

Another series addresses T1, Tyrosinase (Mus musculus). In words: Inhibition of tyrosinase in alpha-MSH-stimulated mouse B16F10 cells incubated for 24 hrs relative to untreated control.
Conditions: not given
The method, boiled down:
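B16F10 cells seeded at 5x10^4 per well and grown 24 h at 37 °C, 5% CO2. […] Cells PBS-washed, lysed in PMSF/Triton X-100 buffer, frozen at −80 °C, spun 12,000 rpm 4 °C. Supernatant incubated with L-dopa 30 min at 37 °C, OD read at 500 nm. Triplicate.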
Consider `O=C(O)/C(=C/c1ccc(O)cc1O)c1ccccc1`, for which the inhibition entry is “Dose-dependent effect”.
